# ChEMBL document CHEMBL1157704, “Potent activity against K562 cells by polyamide-seco-CBI conjugates targeting histone H4 genes” (Bioorg Med Chem, 2010)
# The source made the active and inactive calls.
# What was measured:
# K562 [1] = experiment: Effect on HIST1H4J gene expression in human K562 cells assessed as down-regulation of mRNA transcript expression at 10 nM after 48 hrs by DNA microarray analysis relative to control; format: functional
# Summary of the method: (§1)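 K562 CML cells (b3a2 Bcr-Abl) in standard ATCC-recommended culture, exposed once to 10 nM conjugate and harvested at 48 h. Untreated controls were also collected at 48 h. Transcripts were profiled on Human Gene 1.0 ST whole-genome oligonucleotide arrays, and each treated level was expressed relative to the untreated control, with a cutoff of at least twofold change.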
# K562 [2] = experiment: Downregulation of histone H4C mRNA expression in human K562 cells at 250 nM after 48 hrs by real-time PCR analysis; format: functional
# Summary of the method: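 Treated K562 cells were assayed by one-step real-time RT-PCR. Reverse transcription ran 50 °C for 10 min, then hot-start polymerase activation at 95 °C for 15 min. Cycling was 45 cycles of 95 °C 15 s, 55 °C 30 s and 72 °C 30 s. Levels were normalized to GAPDH mRNA; error shown as standard deviation.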
# K562 [3] = experiment: Effect on LPHN3 gene expression in human K562 cells assessed as change in mRNA transcript expression at 10 nM after 48 hrs by DNA microarray analysis relative to control; format: functional; summary of the method: as §1
# K562 [4] = experiment: Effect on LOC10012 gene expression in human K562 cells assessed as change in mRNA transcript expression at 10 nM after 48 hrs by DNA microarray analysis relative to control; format: functional; summary of the method: as §1
# K562 [5] = experiment: Effect on HIST1H1C gene expression in human K562 cells assessed as change in mRNA transcript expression at 10 nM after 48 hrs by DNA microarray analysis relative to control; format: functional
# Summary of the method: (§2)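 Transcripts were profiled on Affymetrix GeneChip Human Gene 1.0 ST arrays in K562 cells treated at 10 nM. Treated cells were collected at 6, 12, 24 and 48 h; untreated controls were collected at 48 h. Transcripts changed at least twofold versus control were scored.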
# K562 [6] = experiment: Effect on NDUFS4 gene expression in human K562 cells assessed as change in mRNA transcript expression at 10 nM after 48 hrs by DNA microarray analysis relative to control; format: functional; summary of the method: as §1
# K562 [7] = experiment: Effect on TMEM126A gene expression in human K562 cells assessed as change in mRNA transcript expression at 10 nM after 48 hrs by DNA microarray analysis relative to control; format: functional
# Summary of the method: (§3)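 K562 CML cells (b3a2 Bcr-Abl) kept under standard culture conditions were exposed to 10 nM conjugate and harvested at 6, 12, 24 and 48 h. Untreated controls were harvested at 48 h. Whole-transcript oligonucleotide microarray profiling was done, and changes of at least twofold versus control were scored.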
# K562 [8] = experiment: Effect on MRPS28 gene expression in human K562 cells assessed as change in mRNA transcript expression at 10 nM after 48 hrs by DNA microarray analysis relative to control; format: functional; summary of the method: as §1
# K562 [9] = experiment: Effect on BBS9 gene expression in human K562 cells assessed as change in mRNA transcript expression at 10 nM after 48 hrs by DNA microarray analysis relative to control; format: functional; summary of the method: as §2
# K562 [10] = experiment: Effect on FLJ21767 gene expression in human K562 cells assessed as change in mRNA transcript expression at 10 nM after 48 hrs by DNA microarray analysis relative to control; format: functional; summary of the method: as §2
# [11] = system: histone H4c gene fragment DNA (human); experiment: Binding affinity to 5'-AGAAAA-3' sequence of 223 bp human histone H4c gene fragment DNA assessed as DNA alkylating activity at 5 to 100 nM after 15 hrs by PAGE
# K562 [12] = experiment: Effect on TPK1 gene expression in human K562 cells assessed as change in mRNA transcript expression at 10 nM after 48 hrs by DNA microarray analysis relative to control; format: functional; summary of the method: as §3
# K562 [13] = experiment: Effect on C3 gene expression in human K562 cells assessed as change in mRNA transcript expression at 10 nM after 48 hrs by DNA microarray analysis relative to control; format: functional; summary of the method: as §2
# K562 [14] = experiment: Effect on RNU5E gene expression in human K562 cells assessed as change in mRNA transcript expression at 10 nM after 48 hrs by DNA microarray analysis relative to control; format: functional; summary of the method: as §1
# K562 [15] = experiment: Effect on INPP1 gene expression in human K562 cells assessed as change in mRNA transcript expression at 10 nM after 48 hrs by DNA microarray analysis relative to control; format: functional; summary of the method: as §1
# K562 [16] = experiment: Effect on ANKRD20B gene expression in human K562 cells assessed as change in mRNA transcript expression at 10 nM after 48 hrs by DNA microarray analysis relative to control; format: functional; summary of the method: as §2
# K562 [17] = experiment: Effect on TCN1 gene expression in human K562 cells assessed as change in mRNA transcript expression at 10 nM after 48 hrs by DNA microarray analysis relative to control; format: functional; summary of the method: as §1
# K562 [18] = experiment: Effect on CLCA1 gene expression in human K562 cells assessed as change in mRNA transcript expression at 10 nM after 48 hrs by DNA microarray analysis relative to control; format: functional; summary of the method: as §2
# K562 [19] = experiment: Effect on DHFR gene expression in human K562 cells assessed as change in mRNA transcript expression at 10 nM after 48 hrs by DNA microarray analysis relative to control; format: functional; summary of the method: as §2
# K562 [20] = experiment: Cell cycle arrest in human K562 cells assessed as increase in accumulation at G2/M phase at 125 to 250 nM after 48 hrs propidium iodide staining-based FACS analysis; format: functional
# Summary of the method: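 K562 cells, from ATCC and kept under ATCC-recommended conditions, were treated for 48 h and pelleted at 200g for 5 min. They were resuspended in PBS, fixed with prechilled 70% ethanol and stained with propidium iodide at 50 µg/mL. DNA content was read by flow cytometry to assign the G0–G1, S and G2–M fractions; sub-2C DNA content was taken as apoptosis.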
# K562 [21] = experiment: Effect on SUPT3H gene expression in human K562 cells assessed as change in mRNA transcript expression at 10 nM after 48 hrs by DNA microarray analysis relative to control; format: functional; summary of the method: as §1
# K562 [22] = experiment: Effect on HIST1H2B gene expression in human K562 cells assessed as change in mRNA transcript expression at 10 nM after 48 hrs by DNA microarray analysis relative to control; format: functional; summary of the method: as §2
# K562 [23] = experiment: Downregulation of histone H4C mRNA expression in human K562 cells at 125 nM after 48 hrs by real-time PCR analysis; format: functional, cell-based
# Summary of the method: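 K562 cells were treated for 48 h, and H4c and H4e mRNA were measured by one-step real-time RT-PCR. Reverse transcription ran at 50 °C for 10 min, then hot-start activation at 95 °C for 15 min. Cycling was 45 cycles of 95 °C 15 s, 55 °C 30 s and 72 °C 30 s. Levels were normalized to GAPDH mRNA; error bars are SD.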
# K562 [24] = experiment: Effect on HIST1H4K gene expression in human K562 cells assessed as down-regulation of mRNA transcript expression at 10 nM after 48 hrs by DNA microarray analysis relative to control; format: functional; summary of the method: as §1
# K562 [25] = experiment: Effect on HIST1H3B gene expression in human K562 cells assessed as change in mRNA transcript expression at 10 nM after 48 hrs by DNA microarray analysis relative to control; format: functional; summary of the method: as §2
compound,measurement,setting,value
CC(=O)Nc1cn(C)c(C(=O)Nc2cn(C)c(C(=O)NCCC(=O)Nc3cn(C)c(C(=O)NCCCC(=O)Nc4cc(C(=O)Nc5cn(C)c(C(=O)Nc6ccc7[nH]c(C(=O)N8CC(CCl)c9c8cc(O)c8ccccc98)cc7c6)n5)n(C)c4)n3)n2)n1 (stereo not given),fold change (FC),K562 [1],2.61
same,Activity,K562 [2],93%
same,fold change (FC),K562 [3],>=2
same,fold change (FC),K562 [4],>=2
same,fold change (FC),K562 [5],>=2
same,fold change (FC),K562 [6],>=2
same,fold change (FC),K562 [7],>=2
same,fold change (FC),K562 [8],>=2
same,fold change (FC),K562 [9],>=2
same,fold change (FC),K562 [10],>=2
same,Activity,[11],Active
same,fold change (FC),K562 [12],>=2
same,fold change (FC),K562 [13],>=2
same,fold change (FC),K562 [14],>=2
same,fold change (FC),K562 [15],>=2
same,fold change (FC),K562 [16],>=2
same,fold change (FC),K562 [17],>=2
same,fold change (FC),K562 [18],>=2
same,fold change (FC),K562 [19],>=2
same,Activity,K562 [20],Active
same,fold change (FC),K562 [21],>=2
same,fold change (FC),K562 [22],>=2
same,Activity,K562 [23],Active
same,fold change (FC),K562 [24],2.71
same,fold change (FC),K562 [25],>=2
